Results taken from ChEMBL document CHEMBL3124793, “Discovery of spirofused piperazine and diazepane amides as selective histamine-3 antagonists with in vivo efficacy in a mouse model of cognition” (J Med Chem, 2014).
Converted amounts (≈) assume the structure as drawn.

Assays:
[1] = Octanol-water partition coefficient, log D of the compound by shake flask HPLC analysis; type: physicochemical
Outline: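 logD between octanol and water by shake-flask with HPLC analysis.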

[2] = target: T1, Histamine H3 receptor (Homo sapiens, UniProt Q9Y5N1); experiment: Antagonist activity at human histamine H3 receptor long form expressed in CHOK1 cells assessed as inhibition of R-alpha-methylhistamine-induced [35S]GTPgammaS binding after 3 hrs by scintillation proximity assay; type: functional, cell-based, CHO-K1
Outline: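 Membranes from CHO-K1 cells stably expressing human H3R long form (445 aa) incubated 3 h with test compound, 25 nM R-α-methylhistamine, 10 μM GDP, 0.2 nM [35S]GTPγS and WGA PVT SPA beads; bead-bound [35S]GTPγS counted by scintillation. Average of n > 2, standard error <20%.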

[3] = target: Voltage-gated inwardly rectifying potassium channel KCNH2 (Homo sapiens, UniProt Q12809); experiment: Inhibition of human ERG expressed in CHOK1 cells by electrophysiological analysis
[4] = target: T1, Histamine H3 receptor; experiment: Displacement of [3H]-N-alpha-methylhistamine from human histamine H3 receptor expressed in CHOK1 cells after 1.5 hrs by scintillation proximity assay; type: cell-based, CHO-K1
Outline: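 Human H3R-CHO-K1 membranes incubated 1.5 h with test compound and [3H]-N-α-methylhistamine in SPA format; nonspecific binding defined with 10 μM imetit; bead-bound radioligand counted. Average of n > 2, standard error <50%.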

[5] = Intrinsic clearance in rat liver microsomes; type: ADME; settings: read-out: CLH
[6] = Intrinsic clearance in human liver microsomes; type: ADME; settings: read-out: CLH
Outline: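 Human liver microsomal clearance, expressed as μL/min/mg.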

[7] = Percentage unbound in rat plasma; type: ADME, cell-free
Outline: (§1)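 Plasma protein binding in human or rat plasma, expressed as percent free.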

[8] = Apparent permeability from apical to basolateral side in MDCK cells; type: ADME, cell-based, Canis lupus familiaris; settings: dog
Outline: (§2)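 MDCK monolayers; A-to-B Papp in 1 × 10⁻⁶ cm/s; efflux taken as ratio of A-to-B Papp over B-to-A Papp.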

[9] = Percentage unbound in human plasma; type: ADME, cell-free; outline: as §1
[10] = Equilibrium solubility of the compound at pH 7.4; type: physicochemical; settings: buffer
[11] = tested on: MDCK; experiment: Efflux ratio of apparent permeability from apical to basolateral side over basolateral to apical side in MDCK cells; type: ADME, cell-based, Canis lupus familiaris; settings: dog; outline: as §2

T1 sequence (Q9Y5N1 whole entry): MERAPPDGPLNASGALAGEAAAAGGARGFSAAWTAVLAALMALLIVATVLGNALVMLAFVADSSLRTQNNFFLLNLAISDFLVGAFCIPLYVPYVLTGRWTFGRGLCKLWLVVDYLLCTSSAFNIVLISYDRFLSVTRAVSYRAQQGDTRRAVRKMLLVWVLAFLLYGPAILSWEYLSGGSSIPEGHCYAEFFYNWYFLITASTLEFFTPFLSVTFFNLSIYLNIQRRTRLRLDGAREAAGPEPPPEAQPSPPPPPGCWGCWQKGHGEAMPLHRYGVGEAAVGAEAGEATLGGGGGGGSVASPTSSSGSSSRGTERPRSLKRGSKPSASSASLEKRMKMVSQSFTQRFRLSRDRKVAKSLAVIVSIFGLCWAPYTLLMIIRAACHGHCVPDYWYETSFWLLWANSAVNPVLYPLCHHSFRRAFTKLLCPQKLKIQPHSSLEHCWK
Voltage-gated inwardly rectifying potassium channel KCNH2, sequence (Q12809 whole entry): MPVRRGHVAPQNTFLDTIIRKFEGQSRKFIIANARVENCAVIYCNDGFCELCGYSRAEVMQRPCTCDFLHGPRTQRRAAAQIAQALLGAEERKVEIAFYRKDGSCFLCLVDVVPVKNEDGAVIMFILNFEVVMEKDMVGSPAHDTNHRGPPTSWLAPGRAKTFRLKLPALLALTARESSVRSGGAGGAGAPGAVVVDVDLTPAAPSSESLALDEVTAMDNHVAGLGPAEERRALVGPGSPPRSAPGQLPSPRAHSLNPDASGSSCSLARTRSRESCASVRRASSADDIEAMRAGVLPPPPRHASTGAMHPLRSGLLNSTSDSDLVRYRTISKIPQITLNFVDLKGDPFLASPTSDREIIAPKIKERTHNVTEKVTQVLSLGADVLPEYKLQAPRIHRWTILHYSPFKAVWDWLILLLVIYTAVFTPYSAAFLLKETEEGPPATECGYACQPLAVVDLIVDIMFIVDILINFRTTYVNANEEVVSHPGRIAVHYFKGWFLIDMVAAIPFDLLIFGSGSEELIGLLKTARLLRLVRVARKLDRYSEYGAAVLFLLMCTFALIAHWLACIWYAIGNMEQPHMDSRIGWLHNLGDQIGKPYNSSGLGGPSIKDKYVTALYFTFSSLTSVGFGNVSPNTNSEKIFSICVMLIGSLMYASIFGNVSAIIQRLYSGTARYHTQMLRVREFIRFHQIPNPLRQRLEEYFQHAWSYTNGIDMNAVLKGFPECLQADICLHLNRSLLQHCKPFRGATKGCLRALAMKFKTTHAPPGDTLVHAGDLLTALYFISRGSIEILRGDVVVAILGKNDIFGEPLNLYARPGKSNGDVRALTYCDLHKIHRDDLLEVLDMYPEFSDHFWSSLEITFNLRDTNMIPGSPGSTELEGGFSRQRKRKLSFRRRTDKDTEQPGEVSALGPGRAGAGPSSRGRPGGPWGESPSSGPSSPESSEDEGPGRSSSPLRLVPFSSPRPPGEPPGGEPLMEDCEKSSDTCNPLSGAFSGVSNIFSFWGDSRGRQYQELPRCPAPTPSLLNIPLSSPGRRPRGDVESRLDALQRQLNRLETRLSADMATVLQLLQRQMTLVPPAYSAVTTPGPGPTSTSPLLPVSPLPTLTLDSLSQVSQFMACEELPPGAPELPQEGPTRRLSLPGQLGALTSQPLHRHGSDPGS

Compound	logD [1]	IC50 [2] [nM]	IC50 [3] [nM]	Ki [4] [nM]	further results
O=C(c1ccccc1)N1CCC2(CCCN(C(=O)N3CCCN(C4CCC4)CC3)C2)CC1	1.62	18			
CC(C)N1CCCN(C(=O)C2CC3(CCN(C(=O)c4ccccc4)CC3)C2)CC1	1.63	12	> 33000		
O=C(C1CC12CCNCC2)N1CCN(C2CCCCC2)CC1 (racemic)	-1	360	> 33000	439	
O=C(C1CC2(CCN(C3CCOCC3)CC2)C1)N1CCN(C2CCCCC2)CC1	0.75	1.6			
O=C(C1CC2(CCN(c3ccccc3)CC2)C1)N1CCN(C2CCC2)CC1	3.25	66	> 33000		
O=C(C1CC12CCN(C1CCOCC1)CC2)N1CCN(C2CCCC2)CC1 (racemic)				1.4	microsomal CLint [5]: 43 µL/min/mg; microsomal CLint [6]: 7.2 µL/min/mg; fraction unbound [7]: 0.65; Papp A→B [8]: < 2.2 ×10⁻⁶ cm/s; fraction unbound [9]: 0.5; solubility thermodynamic [10]: > 500 µM
CC(C)N1CCN(C(=O)C2CC23CCN(C2CCOCC2)CC3)CC1 (racemic)		3.2		3	microsomal CLint [5]: 24 µL/min/mg; microsomal CLint [6]: < 4 µL/min/mg; fraction unbound [7]: 0.69; Papp A→B [8]: 5.4 ×10⁻⁶ cm/s; fraction unbound [9]: 0.87; solubility thermodynamic [10]: > 500 µM
O=C(C1CC12CCN(c1ccncc1)CC2)N1CCN(C2CCCCC2)CC1 (racemic)	1.09	83		55	
O=C(C1CC2(CCN(C3CCOCC3)CC2)C1)N1CCCN(C2CCC2)CC1	-0.89	0.8			
O=C(C1CC2(CCN(C3CCOCC3)CC2)C1)N1CCN2CCCCC2C1 (stereo unspecified)	-0.46	6.3			
O=C(C1CC12CCN(C1CCOCC1)CC2)N1CCCN(C2CCC2)CC1 (racemic)	0.18	17		3	
O=C(C1CC12CCN(C1CCOCC1)CC2)N1CCN(C2CC2)CC1 (racemic)				11	microsomal CLint [5]: 20 µL/min/mg; microsomal CLint [6]: < 4 µL/min/mg; Papp A→B [8]: 8.4 ×10⁻⁶ cm/s; solubility thermodynamic [10]: > 500 µM
O=C(c1ccccc1)N1CCC2(CC1)CC(C(=O)N1CCN(C3CCC3)CC1)C2	2.09		> 33000		
O=C(N1CCCN(C2CCC2)CC1)N1CCC2(CCCN(S(=O)(=O)c3ccccc3)C2)C1 (stereo unspecified)	1.74	6.5	> 33000		
O=C(C1CC12CCC(C1CCCCC1)CC2)N1CCN(C2CCC2)CC1 (racemic)				> 10000	solubility thermodynamic [10]: 1 µM (≈ 0.359 µg/mL)
O=C(C1CC12CCN(C1CCOCC1)CC2)N1CCN(C2CCCCC2)CC1 (racemic)	0.74	12		26	
O=C(C1CC12CCN(CCc1ccccc1)CC2)N1CCN(C2CCCCC2)CC1 (racemic)		16		21	
CC(C)N1CCN(C(=O)[C@@H]2CC23CCN(C2CCOCC2)CC3)CC1	-0.35	87		16	

Compound	logD [1]	IC50 [2] [nM]	IC50 [3] [nM]	Ki [4] [nM]	further results
O=C(C1CC12CCN(C1CCOCC1)CC2)N1CCN(c2ccncc2)CC1 (racemic)	-1.09			8.4	
O=C(N1CCCN(C2CCC2)CC1)N1CCC2(CCCN(C3CCOCC3)C2)C1 (stereo unspecified)	0.23	4.4	> 33000		
O=C(N1CCN(C2CCC2)CC1)N1CCC2(CCN(S(=O)(=O)c3ccccc3)CC2)C1	2.27	21			
O=C(N1CCCN(C2CCC2)CC1)N1CCC2(CCN(S(=O)(=O)c3ccccc3)CC2)C1	1.71	2.7	> 33000		
CN1CCN(C(=O)C2CC23CCN(C2CCOCC2)CC3)CC1 (racemic)		1100		1300	
O=C(C1CC12CCN(C1CCOCC1)CC2)N1CCN(C2CCCCCC2)CC1 (racemic)				65	
O=C(c1ccccc1)N1CCCC2(CCN(C(=O)N3CCCN(C4CCC4)CC3)C2)C1 (stereo unspecified)	1.01	4			
O=C(c1ccccc1)N1CCC2(CC1)CCN(C(=O)N1CCCN(C3CCC3)CC1)C2	1.22	3.6	> 33000		
O=C(C1CC12CCN(Cc1ccccc1)CC2)N1CCN(C2CCCCC2)CC1 (racemic)	2.81			103	
O=C(c1ccccc1)N1CCC2(CC1)CCN(C(=O)C1CCN(C3CCC3)CC1)C2		340			
CC(C)N1CCN(C(=O)N2CCC3(CCN(C4CCOCC4)CC3)C2)CC1	-0.87	32	> 33000		
O=C(C1CC12CCN(C1CCCCC1)CC2)N1CCN(C2CCCCC2)CC1 (racemic)			20800	19	microsomal CLint [5]: 31 µL/min/mg; microsomal CLint [6]: 14 µL/min/mg; Ratio [11]: > 2; fraction unbound [7]: 0.62; Papp A→B [8]: < 1.7 ×10⁻⁶ cm/s; fraction unbound [9]: 0.81; solubility thermodynamic [10]: > 500 µM
O=C(C1CC12CCN(C1CCC1)CC2)N1CCN(C2CCOCC2)CC1 (racemic)		66		67	
CC(C)N1CCN(C(=O)N2CC3(CCN(C4CCOCC4)CC3)C2)CC1		900		97	
CC(C)N1CCC2(CC1)CC2C(=O)N1CCN(C2CCCCC2)CC1 (racemic)	0.74	19		47	
CC(C)N1CCN(C(=O)N2CCC3(CCCN(C4CCOCC4)C3)C2)CC1 (stereo unspecified)	-0.19	140	> 33000		
O=C(C1CC12CCN(c1ccccc1)CC2)N1CCN(C2CCCCC2)CC1 (racemic)	3.63			1670	
CC(C)N1CCCN(C(=O)C2CC3(CCN(C4CCOCC4)CC3)C2)CC1	-1.78	14			
